Positions of bridges follow the written chain, without caps; N, C: chain ends. Residues, ends and D or L forms follow the SMILES beside them. Chains are numbered I, II in the order given.
Legend:
[1] = Ratio of drug level in infected thigh muscle to contralateral noninfected thigh muscle in multidrug-resistant Staphylococcus aureus 2141 infected Swiss mouse administered as [99m]technetium-radiolabeled peptide; format: ADME, tissue-based; conditions: in vivo
In short: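 99mTc-labelled peptides (2 to 5 MBq) injected intravenously into infected mice. Scintigraphic imaging at intervals. Ratio = accumulation in infected thigh muscle (target) over contralateral noninfected thigh muscle (nontarget).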

Staphylococcus aureus [2] = test: Bactericidal activity against multidrug-resistant Staphylococcus aureus 2141 isolate infected iv dosed Swiss mouse assessed per gram of infected soft tissue after 24 hrs; format: functional
In short: (§1)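 Mice infected with 0.1 ml saline containing 0.5 to 2.0 × 10^7 CFU. After 18 h, various peptide amounts given intravenously. Mice kept another 24 h, then sacrificed and viable bacteria counted. LC50 = μmol/g infected tissue cutting viable counts by 50% versus untreated mice. Means from at least three animals per peptide concentration.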

Staphylococcus aureus [3] = test: Bactericidal activity against Staphylococcus aureus ATCC 25923 after 2 hrs; format: functional; conditions: ATCC 25923, 2 h
In short: (§2)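 1 × 10^6/ml bacteria in phosphate buffer with 1% (wt/vol) tryptic soybean broth exposed to various peptide amounts, 2 h at 37°C. Viable counts on DST plates. LC50 = concentration (μM) cutting viable bacteria by 50% versus no-peptide incubations. Means from at least three independent experiments.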

Staphylococcus aureus [4] = test: Bactericidal activity against multidrug-resistant Staphylococcus aureus 2141 isolate after 2 hrs; format: functional; in short: as §2
Liver = test: Biodistribution in Swiss mouse liver at 2 to 5 MBq, iv administered as [99m]technetium-radiolabeled peptide by scintigraphic imaging; format: ADME, organism-based; conditions: in vivo
In short: (§3)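 Mice carry a thigh-muscle infection from 0.1 ml saline containing 0.5 to 2.0 × 10^7 CFU S. aureus. Peptides labelled with 99mTc (2 to 5 MBq) are injected intravenously and tracked by scintigraphic imaging. Radioactivity in bladder, kidneys, spleen, liver and infected muscle is given as % of injected dose, mean ± SD.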

[5] = Biodistribution in Swiss mouse urinary bladder at 2 to 5 MBq, iv administered as [99m]technetium-radiolabeled peptide by scintigraphic imaging; format: ADME, organism-based; conditions: in vivo; in short: as §3
[6] = Biodistribution in Staphylococcus aureus infected Swiss mouse thigh muscle at 2 to 5 MBq, iv administered as [99m]technetium-radiolabeled peptide by scintigraphic imaging; format: ADME, organism-based, Muscle tissue; conditions: in vivo; in short: as §3
Mus musculus = test: Metabolic stability in Swiss mouse at 2 to 5 MBq, iv administered as [99m]technetium-radiolabeled peptide by scintigraphic imaging; format: ADME, organism-based; conditions: in vivo
In short: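 After intravenous injection of 99mTc-labelled peptide (2 to 5 MBq) into thigh-infected mice, scintigraphic imaging follows clearance from the circulation. The value is the biological half-life in minutes, mean ± SD.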

Staphylococcus aureus [7] = test: Bactericidal activity against Staphylococcus aureus ATCC 25923 infected iv dosed Swiss mouse assessed per gram of infected soft tissue after 24 hrs; format: functional; in short: as §1
Spleen = test: Biodistribution in Swiss mouse spleen at 2 to 5 MBq, iv administered as [99m]technetium-radiolabeled peptide by scintigraphic imaging; format: ADME, organism-based; conditions: in vivo; in short: as §3
Kidney = test: Biodistribution in Swiss mouse kidney at 2 to 5 MBq, iv administered as [99m]technetium-radiolabeled peptide by scintigraphic imaging; format: ADME, organism-based; conditions: in vivo; in short: as §3

Row | SMILES | Ratio [1] | LC50 (Staphylococcus aureus [2]) [µmol/g] | LC50 (Staphylococcus aureus [3]) [µM] | LC50 (Staphylococcus aureus [4]) [µM] | Drug uptake (Liver) [%ID] | Drug uptake [5] [%ID] | Drug uptake [6] [%ID] | t1/2 (Mus musculus) [min] | LC50 (Staphylococcus aureus [7]) [µmol/g] | Drug uptake (Spleen) [%ID] | Drug uptake (Kidney) [%ID]
1 | C[C@H](N)C(=O)N[C@@H](CCCCN)C(=O)N[C@@H](CCCNC(=N)N)C(=O)N[C@@H](Cc1c[nH]cn1)C(=O)N[C@@H](Cc1c[nH]cn1)C(=O)NCC(=O)N[C@@H](Cc1ccc(O)cc1)C(=O)N[C@@H](CCCCN)C(=O)N[C@@H](CCCNC(=N)N)C(=O)N[C@@H](CCCCN)C(=O)N[C@@H](Cc1ccccc1)C(=O)N[C@@H](Cc1c[nH]cn1)C(=O)O (H-AKRHHGYKRKFH-OH) | 1.8 | – | – | – | – | – | – | – | – | – | –
2 | C[C@H](N)C(=O)N[C@@H](CCCCN)C(=O)N[C@@H](CCCNC(=N)N)C(=O)N[C@@H](Cc1cnc[nH]1)C(=O)N[C@@H](Cc1cnc[nH]1)C(=O)NCC(=O)N[C@@H](Cc1ccc(O)cc1)C(=O)N[C@@H](CCCCN)C(=O)N[C@@H](CCCNC(=N)N)C(=O)N[C@@H](CCCCN)C(=O)N[C@@H](Cc1ccccc1)C(=O)N[C@@H](Cc1cnc[nH]1)C(=O)O (H-AKRHHGYKRKFH-OH) | – | 3 | 12.5 | 18.6 | – | – | – | – | – | – | –
3 | CC(C)C[C@H](NC(=O)[C@H](CO)NC(=O)[C@H](Cc1ccccc1)NC(=O)[C@H](CC(C)C)NC(=O)[C@H](CC(C)C)NC(=O)[C@H](CCCCN)NC(=O)[C@H](CCCCN)NC(=O)[C@H](Cc1ccccc1)NC(=O)[C@H](CC(C)C)NC(=O)[C@H](CCCNC(=N)N)NC(=O)[C@@H](N)CCCCN)C(=O)N[C@@H](CCCNC(=N)N)C(=O)N[C@@H](CCCCN)C(=O)N[C@@H](Cc1ccc(O)cc1)C(=O)O (H-KRLFKKLLFSLRKY-OH) | 1.8 | 1.5 | 4.2 | 3.1 | 10.7 | 23.8 | 0.5 | 28.6 | 1 | 3.1 | 24.9
4 | CC(C)C[C@H](NC(=O)[C@H](CC(C)C)NC(=O)[C@H](Cc1ccccc1)NC(=O)[C@H](CC(C)C)NC(=O)[C@H](CC(C)C)NC(=O)[C@@H](N)CC(C)C)C(=O)N[C@@H](CCCCN)C(=O)N[C@@H](CCCCN)C(=O)N[C@@H](CCCNC(=N)N)C(=O)N[C@@H](CCCCN)C(=O)N[C@@H](CCCCN)C(=O)N[C@@H](CCCNC(=N)N)C(=O)N[C@@H](CCCCN)C(=O)N[C@@H](Cc1ccc(O)cc1)C(=O)O (H-LLLFLLKKRKKRKY-OH) | 1.8 | 3 | 51 | 17.3 | 12.8 | 14.6 | 0.9 | 38.8 | 2 | 10.8 | 26
5 | C[C@H](N)C(=O)N[C@@H](CCCCN)C(=O)N[C@@H](CCCNC(=N)N)C(=O)N[C@@H](Cc1cnc[nH]1)C(=O)N[C@@H](Cc1cnc[nH]1)C(=O)NCC(=O)N[C@@H](Cc1ccc(O)cc1)C(=O)N[C@@H](CCCCN)C(=O)N[C@@H](CCCNC(=N)N)C(=O)N[C@@H](CCCCN)C(=O)N[C@@H](Cc1ccccc1)C(=O)N[C@@H](Cc1cnc[nH]1)C(=O)NCCCC[C@H](NC(=O)[C@H](Cc1cnc[nH]1)NC(=O)[C@H](Cc1ccccc1)NC(=O)[C@H](CCCCN)NC(=O)[C@H](CCCNC(=N)N)NC(=O)[C@H](CCCCN)NC(=O)[C@H](Cc1ccc(O)cc1)NC(=O)CNC(=O)[C@H](Cc1cnc[nH]1)NC(=O)[C@H](Cc1cnc[nH]1)NC(=O)[C@H](CCCNC(=N)N)NC(=O)[C@H](CCCCN)NC(=O)[C@H](C)N)C(N)=O (I: H-AKRHHGYKRKFHK-NH2 / II: H-AKRHHGYKRKFH; amide I:13-II:C) [listing 1 of 2 here] | 1.8 | – | – | – | – | – | – | – | – | – | –
6 | C[C@H](N)C(=O)N[C@@H](CCCCN)C(=O)N[C@@H](CCCNC(=N)N)C(=O)N[C@@H](Cc1cnc[nH]1)C(=O)N[C@@H](Cc1cnc[nH]1)C(=O)NCC(=O)N[C@@H](Cc1ccc(O)cc1)C(=O)N[C@@H](CCCCN)C(=O)N[C@@H](CCCNC(=N)N)C(=O)N[C@@H](CCCCN)C(=O)N[C@@H](Cc1ccccc1)C(=O)N[C@@H](Cc1cnc[nH]1)C(=O)NCCCC[C@H](NC(=O)[C@H](Cc1cnc[nH]1)NC(=O)[C@H](Cc1ccccc1)NC(=O)[C@H](CCCCN)NC(=O)[C@H](CCCNC(=N)N)NC(=O)[C@H](CCCCN)NC(=O)[C@H](Cc1ccc(O)cc1)NC(=O)CNC(=O)[C@H](Cc1cnc[nH]1)NC(=O)[C@H](Cc1cnc[nH]1)NC(=O)[C@H](CCCNC(=N)N)NC(=O)[C@H](CCCCN)NC(=O)[C@H](C)N)C(N)=O (I: H-AKRHHGYKRKFHK-NH2 / II: H-AKRHHGYKRKFH; amide I:13-II:C) [listing 2 of 2 here] | – | 3 | 49.8 | 38.9 | – | – | – | – | – | – | –
7 | CC(C)C[C@H](NC(=O)[C@H](CO)NC(=O)[C@H](Cc1ccccc1)NC(=O)[C@H](CC(C)C)NC(=O)[C@H](CC(C)C)NC(=O)[C@H](CCCCN)NC(=O)[C@H](CCCCN)NC(=O)[C@H](Cc1ccccc1)NC(=O)[C@H](CC(C)C)NC(=O)[C@H](CCCNC(=N)N)NC(=O)[C@@H](N)CCCCN)C(=O)N[C@@H](CCCNC(=N)N)C(=O)N[C@@H](CCCCN)C(=O)N[C@@H](Cc1ccc(O)cc1)C(=O)NCCCC[C@H](NC(=O)[C@H](Cc1ccc(O)cc1)NC(=O)[C@H](CCCCN)NC(=O)[C@H](CCCNC(=N)N)NC(=O)[C@H](CC(C)C)NC(=O)[C@H](CO)NC(=O)[C@H](Cc1ccccc1)NC(=O)[C@H](CC(C)C)NC(=O)[C@H](CC(C)C)NC(=O)[C@H](CCCCN)NC(=O)[C@H](CCCCN)NC(=O)[C@H](Cc1ccccc1)NC(=O)[C@H](CC(C)C)NC(=O)[C@H](CCCNC(=N)N)NC(=O)[C@@H](N)CCCCN)C(N)=O (I: H-KRLFKKLLFSLRKYK-NH2 / II: H-KRLFKKLLFSLRKY; amide I:15-II:C) | 1.8 | 1 | 0.5 | 0.4 | 19.9 | 17 | 0.8 | 34 | 1 | 4 | 29.1
8 | CC(C)C[C@H](NC(=O)[C@H](CC(C)C)NC(=O)[C@H](Cc1ccccc1)NC(=O)[C@H](CC(C)C)NC(=O)[C@H](CC(C)C)NC(=O)[C@@H](N)CC(C)C)C(=O)N[C@@H](CCCCN)C(=O)N[C@@H](CCCCN)C(=O)N[C@@H](CCCNC(=N)N)C(=O)N[C@@H](CCCCN)C(=O)N[C@@H](CCCCN)C(=O)N[C@@H](CCCNC(=N)N)C(=O)N[C@@H](CCCCN)C(=O)N[C@@H](Cc1ccc(O)cc1)C(=O)NCCCC[C@H](NC(=O)[C@H](Cc1ccc(O)cc1)NC(=O)[C@H](CCCCN)NC(=O)[C@H](CCCNC(=N)N)NC(=O)[C@H](CCCCN)NC(=O)[C@H](CCCCN)NC(=O)[C@H](CCCNC(=N)N)NC(=O)[C@H](CCCCN)NC(=O)[C@H](CCCCN)NC(=O)[C@H](CC(C)C)NC(=O)[C@H](CC(C)C)NC(=O)[C@H](Cc1ccccc1)NC(=O)[C@H](CC(C)C)NC(=O)[C@H](CC(C)C)NC(=O)[C@@H](N)CC(C)C)C(N)=O (I: H-LLLFLLKKRKKRKYK-NH2 / II: H-LLLFLLKKRKKRKY; amide I:15-II:C) | 1.8 | 2 | 0.4 | 0.4 | 16.7 | 18.8 | 0.6 | 23.2 | 5 | 3.1 | 28.3
9 | C[C@H](NC(=O)[C@H](Cc1cnc[nH]1)NC(=O)[C@H](CO)NC(=O)[C@@H](N)CC(=O)O)C(=O)N[C@@H](CCCCN)C(=O)N[C@@H](CCCNC(=N)N)C(=O)N[C@@H](Cc1cnc[nH]1)C(=O)N[C@@H](Cc1cnc[nH]1)C(=O)NCC(=O)N[C@@H](Cc1ccc(O)cc1)C(=O)N[C@@H](CCCCN)C(=O)N[C@@H](CCCNC(=N)N)C(=O)N[C@@H](CCCCN)C(=O)N[C@@H](Cc1ccccc1)C(=O)N[C@@H](Cc1cnc[nH]1)C(=O)N[C@@H](CCC(=O)O)C(=O)N[C@@H](CCCCN)C(=O)N[C@@H](Cc1cnc[nH]1)C(=O)N[C@@H](Cc1cnc[nH]1)C(=O)N[C@@H](CO)C(=O)N[C@@H](Cc1cnc[nH]1)C(=O)N[C@@H](CCCNC(=N)N)C(=O)NCC(=O)N[C@@H](Cc1ccc(O)cc1)C(=O)O [HISTATIN 5] | 1.8 | 3.5 | 8.3 | 2.8 | 8.7 | 25.9 | 0.5 | 9.7 | 1 | 1.4 | 23.8

— ChEMBL document CHEMBL1154425, “Histatin-derived monomeric and dimeric synthetic peptides show strong bactericidal activity towards multidrug-resistant Staphylococcus aureus in vivo” (Antimicrob Agents Chemother, 2007)
